The source made the active and inactive calls. No cut-off for these calls is given here.
How the values were obtained:
[1] = tested on: PC-9; test: Antiproliferative activity against human PC9 by MTT assay; format: functional, cell-based
Outline: (§1)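 MTT viability assay: cells seeded at 2~5×10^3 per well, exposed to serial dilutions of compound for 72h, then MTT (5 mg/mL in PBS) added for 4h at 37°C. Formazan dissolved in DMSO and read at 490nm. IC50 reported as mean ± SD of three independent experiments.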

[2] = tested on: TE-1; test: Antiproliferative activity against human TE1 after 72 hrs by MTT assay; format: functional, cell-based; outline: as §1
[3] = tested on: A549; test: Induction of apoptosis in human A549 cells assessed as early apoptotic cells at 2.5 uM after 48 hrs by Annexin V-FITC/propidium iodide staining based flow cytometry (reference value: 3.63%); format: functional
[4] = tested on: NCI-H1975; test: Induction of apoptosis in human NCI-NCI-H1975 cells assessed as necrotic cells at 2.5 uM after 48 hrs by Annexin V-FITC/propidium iodide staining based flow cytometry (reference value: 0.94%); format: functional
[5] = tested on: KYSE-70 cell line; test: Antiproliferative activity against human KYSE-70 after 72 hrs by MTT assay; format: functional, cell-based; conditions: KYSE-70, 72 h; outline: as §1
[6] = tested on: PC-9; test: Induction of apoptosis in human PC9 cells assessed as late apoptotic cells at 2.5 uM after 48 hrs by Annexin V-FITC/propidium iodide staining based flow cytometry (reference value: 1.57%); format: functional
[7] = tested on: PC-9; test: Induction of apoptosis in human PC9 cells after 48 hrs by Annexin V-FITC/propidium iodide staining based flow cytometry; format: functional, cell-based
Outline: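 PC9 cells seeded in 6-well plates (1~2×10^6 cells/mL), incubated overnight, then exposed to 0, 2.5, 5 or 10µM compound for 48h. Harvested cells stained with Annexin-V-FITC/PI for 30 min and analysed by flow cytometry. Three individual experiments; means ± SD.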

[8] = tested on: NCI-H1975; test: Induction of apoptosis in human NCI-NCI-H1975 cells assessed as viable cells at 2.5 uM after 48 hrs by Annexin V-FITC/propidium iodide staining based flow cytometry (reference value: 96.1%); format: functional; conditions: NCI-H1975, 48 h, read-out: Activity
[9] = tested on: A549; test: Induction of apoptosis in human A549 cells assessed as late apoptotic cells at 2.5 uM after 48 hrs by Annexin V-FITC/propidium iodide staining based flow cytometry (reference value: 2.61%); format: functional
[10] = molecular target: T1, NEDD8-activating enzyme E1 catalytic subunit (Homo sapiens) (UniProt Q8TBC4); test: Inhibition of NEDD8-activating enzyme E1C (unknown origin) assessed as effect on NEDD8/UBE2M complex formation up to 100 uM pre-incubated for 10 mins followed by Mg-ATP addition after 60 mins by SDS-PAGE analysis
T1 sequence (whole entry): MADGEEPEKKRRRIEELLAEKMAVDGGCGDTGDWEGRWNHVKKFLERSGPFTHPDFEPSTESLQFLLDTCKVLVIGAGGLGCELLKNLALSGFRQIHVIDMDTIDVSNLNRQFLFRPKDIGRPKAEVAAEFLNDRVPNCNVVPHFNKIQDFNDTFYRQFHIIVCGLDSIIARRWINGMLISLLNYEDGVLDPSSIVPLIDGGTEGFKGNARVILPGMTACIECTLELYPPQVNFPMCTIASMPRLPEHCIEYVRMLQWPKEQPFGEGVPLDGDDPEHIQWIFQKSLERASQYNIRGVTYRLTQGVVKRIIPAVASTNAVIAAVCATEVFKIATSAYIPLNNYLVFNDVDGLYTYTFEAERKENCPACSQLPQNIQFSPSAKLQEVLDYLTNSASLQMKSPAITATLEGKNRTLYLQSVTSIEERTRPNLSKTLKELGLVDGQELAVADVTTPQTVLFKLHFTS
Outline: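 Cell-free NEDD8~UBE2M formation: NEDD8 E1 mixed with NEDD8, UBE2M and compound (10 and 20µM reference inhibitor, or 1, 10 and 100µM test compound) in reaction buffer, 10 min at room temperature. Started with Mg-ATP, incubated 60 min at 37°C, then 1mM DTT and non-reducing loading buffer added. Resolved on 12% SDS-PAGE.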

[11] = molecular target: T2, DCN1-like protein 1 (Homo sapiens, UniProt Q96GG9)
Target sequence in this assay (Q96GG9 whole entry, looked up): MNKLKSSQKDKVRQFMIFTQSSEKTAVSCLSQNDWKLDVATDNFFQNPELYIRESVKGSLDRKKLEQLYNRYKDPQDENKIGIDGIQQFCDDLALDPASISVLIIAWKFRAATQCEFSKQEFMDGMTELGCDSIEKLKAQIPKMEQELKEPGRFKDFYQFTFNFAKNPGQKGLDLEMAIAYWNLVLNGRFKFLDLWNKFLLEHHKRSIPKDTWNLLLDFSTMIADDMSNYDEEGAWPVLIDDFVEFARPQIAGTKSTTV

[12] = tested on: A549; test: Inhibition of colony formation in human A549 cells after 7 days by crystal violet staining based microscopic analysis; format: functional, cell-based
Outline: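 H1975, PC9 and A549 cells seeded at 1×10^3 cells per well and cultured overnight, then given fresh medium with compound at 0, 0.625, 1.25, 2.5, 5 or 10μM for 7 days. Cells fixed, stained with 0.1% crystal violet and imaged by microscopy; dye then dissolved and read on a plate reader. Three experiments; means ± SD.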

[13] = molecular target: T2, DCN1-like protein 1; test: Binding affinity to N-terminal His6-tagged recombinant human DCN1 expressed in Escherichia coli BL21-AI assessed as reduction in DCN1-FAM-labelled N-terminal acetylated UBE2M (1 to 12 residues) protein-protein interaction after 30 mins by fluorescence polarization competitive binding assay
Target sequence in this assay (Q96GG9 whole entry): as the sequence (Q96GG9 whole entry, looked up) above

[14] = tested on: ECa-109 cell line; test: Antiproliferative activity against human EC109 after 72 hrs by MTT assay; format: functional, cell-based; outline: as §1
[15] = tested on: GES1; test: Antiproliferative activity against human GES-1 after 72 hrs by MTT assay; format: cell-based; conditions: ges1, 72 h; outline: as §1
[16] = tested on: PC-9; test: Effect on NQO1 accumulation in human PC9 cells transfected with DCN1 siRNA3 by densitometric method; format: functional, cell-based
Outline: (§2)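 H1975 or PC9 cells seeded in 6-well plates for 16-24h, transfected with DCN1 siRNA#3 by lipofection, with or without compound, and collected three days later. Western blot for Cullin3, DCN1, NRF2, HO-1 and NQO1, with densitometry normalized to GAPDH. Three individual experiments, means ± SD.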

[17] = tested on: MCF7; test: Antiproliferative activity against human MCF7 after 72 hrs by MTT assay; format: functional, cell-based; conditions: MCF7, 72 h; outline: as §1
[18] = tested on: L02; test: Antiproliferative activity against human L02 after 72 hrs by MTT assay; format: cell-based; conditions: l02, 72 h; outline: as §1
[19] = tested on: NCI-H1975; test: Induction of apoptosis in human NCI-NCI-H1975 cells assessed as necrotic cells at 5 uM after 48 hrs by Annexin V-FITC/propidium iodide staining based flow cytometry (reference value: 0.94%); format: functional
[20] = tested on: NCI-H1975; test: Effect on HO-1 accumulation in human […] cells transfected with DCN1 siRNA3 by densitometric method; format: functional, cell-based; outline: as §2
[21] = tested on: A549; test: Induction of apoptosis in human A549 cells assessed as late apoptotic cells at 5 uM after 48 hrs by Annexin V-FITC/propidium iodide staining based flow cytometry (reference value: 2.61%); format: functional
[22] = tested on: NCI-H1975; test: Induction of apoptosis in human NCI-NCI-H1975 cells assessed as early apoptotic cells at 5 uM after 48 hrs by Annexin V-FITC/propidium iodide staining based flow cytometry (reference value: 2.47%); format: functional
[23] = tested on: A549; test: Induction of apoptosis in human A549 cells assessed as early apoptotic cells at 5 uM after 48 hrs by Annexin V-FITC/propidium iodide staining based flow cytometry (reference value: 3.63%); format: functional
[24] = tested on: PC-9; test: Effect on Cullin3 neddylation in human PC9 cells transfected with DCN1 siRNA3 by densitometric method; format: functional, cell-based; outline: as §2

C#CCSc1nc(Sc2nccs2)c(C#N)c(-c2ccc(C)cc2)n1
IC50 [1]: 1110 nM
Activity ([1]; TDE = time-dependent effect): Tde
Activity [2]: Active
Activity [3]: 6.21%
Activity [4]: 1.35%
IC50 [5]: 4300 nM
Activity [6]: 10.2%
Activity [7]: Dose-dependent effect
viability at 2.5 µM [8]: 80%
Activity [9]: 10.3%
inhibition [10]: inactive
ΔTm [11]: 7 °C
inhibition [12]: Dose-dependent effect
IC50 [13]: 26.9 nM
Ki [13]: 20.8 nM
Activity [14]: Active
Activity [15]: Non-Toxic
Activity [16]: inactive
IC50 [17]: 2200 nM
Activity [18]: Non-Toxic
Activity [19]: 4.92%
Activity [20]: inactive
Activity [21]: 31.6%
Activity [22]: 28.4%
Activity [23]: 8.75%
Activity [24]: inactive
